The values below come from article PMC6407616 (Molecular cell, 2018).

For data set [1], the target named is H3Kc9me3 601 dinucleosome with 20 bp DNA linker (Xenopus laevis). The data set is described as follows: negative stain electron microscopy.
Data set [2] addresses T1, ZMET2 (Zea mays, UniProt Q9AXT8).
T1 sequence (Q9AXT8 1-912): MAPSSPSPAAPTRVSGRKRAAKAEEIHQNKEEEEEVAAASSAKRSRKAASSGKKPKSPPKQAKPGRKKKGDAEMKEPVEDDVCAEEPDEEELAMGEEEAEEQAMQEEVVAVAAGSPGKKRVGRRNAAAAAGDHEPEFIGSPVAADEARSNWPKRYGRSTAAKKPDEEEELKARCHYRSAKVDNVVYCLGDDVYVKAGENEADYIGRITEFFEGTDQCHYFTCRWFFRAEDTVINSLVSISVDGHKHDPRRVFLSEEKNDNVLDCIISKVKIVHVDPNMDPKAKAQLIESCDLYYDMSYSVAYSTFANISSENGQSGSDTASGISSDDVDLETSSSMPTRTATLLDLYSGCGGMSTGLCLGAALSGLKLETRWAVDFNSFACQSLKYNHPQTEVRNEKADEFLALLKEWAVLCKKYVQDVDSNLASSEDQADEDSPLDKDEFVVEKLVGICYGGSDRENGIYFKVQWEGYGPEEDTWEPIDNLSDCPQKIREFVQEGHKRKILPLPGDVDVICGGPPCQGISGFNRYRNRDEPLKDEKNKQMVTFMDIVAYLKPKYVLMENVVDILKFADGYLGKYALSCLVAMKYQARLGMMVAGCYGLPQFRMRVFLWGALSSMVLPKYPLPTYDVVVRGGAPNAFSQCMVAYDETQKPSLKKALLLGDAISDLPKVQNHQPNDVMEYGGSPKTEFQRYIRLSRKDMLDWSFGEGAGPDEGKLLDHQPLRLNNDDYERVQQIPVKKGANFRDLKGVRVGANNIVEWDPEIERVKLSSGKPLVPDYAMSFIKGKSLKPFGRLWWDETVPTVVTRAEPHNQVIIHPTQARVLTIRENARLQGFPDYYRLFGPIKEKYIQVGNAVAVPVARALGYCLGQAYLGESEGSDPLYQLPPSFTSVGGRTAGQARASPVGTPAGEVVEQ
As to the kind of experiment: DNA methyltransferase assay on unmethylated or hemimethylated 38 bp duplexed DNA. Type of data set: biochemical. Particulars: 300 nM 38 bp duplex; single-turnover, saturating ZMET2; no peptide; n=2.

For data set [3], the target named is ZMET2 (Zea mays, UniProt Q9AXT8 1-912). As to the kind of experiment: fluorescence polarization.
Data set [4] can be described thus: Size-exclusion chromatography coupled to multi angle light scattering. The following applies: 20 mM Tris-HCl pH 8.0, 150 mM NaCl, 1 mM DTT; Figure S1E. Format: physicochemical. In a few lines: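 Recombinant ZMET2 was expressed with 0.2 mM IPTG at 20°C for 16–18 h, then purified by imidazole elution, TEV cleavage, Q anion exchange and Superdex 200 gel filtration. Samples were filtered and injected onto an S 050 size-exclusion column equilibrated overnight in MALS buffer. Molar mass was read by inline multi-angle light scattering with refractive index detection.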

The next data set concerns naked 157 bp DNA. Type of data set: biochemical. The following applies: in words, H3K9me0/2 peptides in trans, Figure S4E.
Data set [5] can be described thus: FP binding of ZMET2 mutants to H3K9me2 tail peptides. The following applies: in words; fluorescence polarization; n=2.
Another data set relates to H3Kc9me3 mononucleosomes. As to the kind of experiment: FP binding of ZMET2 mutants to H3Kc9me3 mononucleosomes. Details: species or system Xenopus laevis.

On to “full-length recombinant ZMET2 (wild type) (from UniProt Q9AXT8 1-912) (enzyme)”, for which, in data set [1], the stoichiometry N (ZMET2 per dinucleosome) was determined as 1.
Take “unmethylated: AACGCAGCATGCGCTGCTAGC GCAGCTAGCGCTGCATG (DNA AACGCAGCATGCGCTGCTAGCGCAGCTAGCGCTGCATG; DNA, backbone not given here)”: the “rate constant, 38 bp duplexed DNA without peptide” value with ZMET2 [2] was 5.3E-5 (±1.1E-5) min^−1.

B1: 38 bp unmethylated duplex (dsDNA)
DNA 1: AACGCAGCATGCGCTGCTAGCGCAGCTAGCGCTGCATG
DNA 2: CATGCAGCGCTAGCTGCGCTAGCAGCGCATGCTGCGTT
Regarding B1, in the data set with ZMET2 [3], the binding signal is 32 fold tighter than without H3K9me2.

B2: 38 bp hemimethylated duplex (dsDNA)
DNA 1: AACGCAGCATGCGCTGCTAGCGCAGCTAGCGCTGCATG
DNA 2: CATGCAGCGCTAGCTGCGCTAGCAGCGCATGCTGCGTT
modifications: 5mC at positions 5, 14, 23 and 32 of strand 1; complement unmethylated
Consider B2, for which the binding signal in the data set with ZMET2 [3] is 36 fold tighter than without H3K9me2.

B3: ZMET2: full-length recombinant maintenance DNA methyltransferase from Zea mays (protein)
chain: MAPSSPSPAAPTRVSGRKRAAKAEEIHQNKEEEEEVAAASSAKRSRKAASSGKKPKSPPKQAKPGRKKKGDAEMKEPVEDDVCAEEPDEEELAMGEEEAEEQAMQEEVVAVAAGSPGKKRVGRRNAAAAAGDHEPEFIGSPVAADEARSNWPKRYGRSTAAKKPDEEEELKARCHYRSAKVDNVVYCLGDDVYVKAGENEADYIGRITEFFEGTDQCHYFTCRWFFRAEDTVINSLVSISVDGHKHDPRRVFLSEEKNDNVLDCIISKVKIVHVDPNMDPKAKAQLIESCDLYYDMSYSVAYSTFANISSENGQSGSDTASGISSDDVDLETSSSMPTRTATLLDLYSGCGGMSTGLCLGAALSGLKLETRWAVDFNSFACQSLKYNHPQTEVRNEKADEFLALLKEWAVLCKKYVQDVDSNLASSEDQADEDSPLDKDEFVVEKLVGICYGGSDRENGIYFKVQWEGYGPEEDTWEPIDNLSDCPQKIREFVQEGHKRKILPLPGDVDVICGGPPCQGISGFNRYRNRDEPLKDEKNKQMVTFMDIVAYLKPKYVLMENVVDILKFADGYLGKYALSCLVAMKYQARLGMMVAGCYGLPQFRMRVFLWGALSSMVLPKYPLPTYDVVVRGGAPNAFSQCMVAYDETQKPSLKKALLLGDAISDLPKVQNHQPNDVMEYGGSPKTEFQRYIRLSRKDMLDWSFGEGAGPDEGKLLDHQPLRLNNDDYERVQQIPVKKGANFRDLKGVRVGANNIVEWDPEIERVKLSSGKPLVPDYAMSFIKGKSLKPFGRLWWDETVPTVVTRAEPHNQVIIHPTQARVLTIRENARLQGFPDYYRLFGPIKEKYIQVGNAVAVPVARALGYCLGQAYLGESEGSDPLYQLPPSFTSVGGRTAGQARASPVGTPAGEVVEQ
modifications: left off: 6xHis, N-terminal, cleaved | SUMO, N-terminal, state not stated
Consider B3, for which the “oligomeric state by molar mass measurement” value in data set [4] is listed as “monomer”.

B4: CDx: ZMET2 mutated in the aromatic cage of the CD (F441A) (protein)
chain: MAPSSPSPAAPTRVSGRKRAAKAEEIHQNKEEEEEVAAASSAKRSRKAASSGKKPKSPPKQAKPGRKKKGDAEMKEPVEDDVCAEEPDEEELAMGEEEAEEQAMQEEVVAVAAGSPGKKRVGRRNAAAAAGDHEPEFIGSPVAADEARSNWPKRYGRSTAAKKPDEEEELKARCHYRSAKVDNVVYCLGDDVYVKAGENEADYIGRITEFFEGTDQCHYFTCRWFFRAEDTVINSLVSISVDGHKHDPRRVFLSEEKNDNVLDCIISKVKIVHVDPNMDPKAKAQLIESCDLYYDMSYSVAYSTFANISSENGQSGSDTASGISSDDVDLETSSSMPTRTATLLDLYSGCGGMSTGLCLGAALSGLKLETRWAVDFNSFACQSLKYNHPQTEVRNEKADEFLALLKEWAVLCKKYVQDVDSNLASSEDQADEDSPLDKDEAVVEKLVGICYGGSDRENGIYFKVQWEGYGPEEDTWEPIDNLSDCPQKIREFVQEGHKRKILPLPGDVDVICGGPPCQGISGFNRYRNRDEPLKDEKNKQMVTFMDIVAYLKPKYVLMENVVDILKFADGYLGKYALSCLVAMKYQARLGMMVAGCYGLPQFRMRVFLWGALSSMVLPKYPLPTYDVVVRGGAPNAFSQCMVAYDETQKPSLKKALLLGDAISDLPKVQNHQPNDVMEYGGSPKTEFQRYIRLSRKDMLDWSFGEGAGPDEGKLLDHQPLRLNNDDYERVQQIPVKKGANFRDLKGVRVGANNIVEWDPEIERVKLSSGKPLVPDYAMSFIKGKSLKPFGRLWWDETVPTVVTRAEPHNQVIIHPTQARVLTIRENARLQGFPDYYRLFGPIKEKYIQVGNAVAVPVARALGYCLGQAYLGESEGSDPLYQLPPSFTSVGGRTAGQARASPVGTPAGEVVEQ
modifications: left off: 6xHis, N-terminal, cleaved | SUMO, N-terminal, state not stated
B4: in the data set with naked 157 bp DNA, the “rate constant relative to wild type ZMET2, naked DNA” value is listed as “comparable to wild type ZMET2”. For the same molecule, the “binding to H3K9me2 peptides relative to wild type ZMET2” value in data set [5] was “significantly decreased compared to wild type ZMET2”. In addition, the “fold decrease in affinity for H3Kc9me3 nucleosomes vs wild type ZMET2” value with H3Kc9me3 mononucleosomes (fluorescence polarization, n=2) is 4 fold.

B5: BAHx: ZMET2 mutated in the aromatic cage of the BAH domain (W224L) (protein)
chain: MAPSSPSPAAPTRVSGRKRAAKAEEIHQNKEEEEEVAAASSAKRSRKAASSGKKPKSPPKQAKPGRKKKGDAEMKEPVEDDVCAEEPDEEELAMGEEEAEEQAMQEEVVAVAAGSPGKKRVGRRNAAAAAGDHEPEFIGSPVAADEARSNWPKRYGRSTAAKKPDEEEELKARCHYRSAKVDNVVYCLGDDVYVKAGENEADYIGRITEFFEGTDQCHYFTCRLFFRAEDTVINSLVSISVDGHKHDPRRVFLSEEKNDNVLDCIISKVKIVHVDPNMDPKAKAQLIESCDLYYDMSYSVAYSTFANISSENGQSGSDTASGISSDDVDLETSSSMPTRTATLLDLYSGCGGMSTGLCLGAALSGLKLETRWAVDFNSFACQSLKYNHPQTEVRNEKADEFLALLKEWAVLCKKYVQDVDSNLASSEDQADEDSPLDKDEFVVEKLVGICYGGSDRENGIYFKVQWEGYGPEEDTWEPIDNLSDCPQKIREFVQEGHKRKILPLPGDVDVICGGPPCQGISGFNRYRNRDEPLKDEKNKQMVTFMDIVAYLKPKYVLMENVVDILKFADGYLGKYALSCLVAMKYQARLGMMVAGCYGLPQFRMRVFLWGALSSMVLPKYPLPTYDVVVRGGAPNAFSQCMVAYDETQKPSLKKALLLGDAISDLPKVQNHQPNDVMEYGGSPKTEFQRYIRLSRKDMLDWSFGEGAGPDEGKLLDHQPLRLNNDDYERVQQIPVKKGANFRDLKGVRVGANNIVEWDPEIERVKLSSGKPLVPDYAMSFIKGKSLKPFGRLWWDETVPTVVTRAEPHNQVIIHPTQARVLTIRENARLQGFPDYYRLFGPIKEKYIQVGNAVAVPVARALGYCLGQAYLGESEGSDPLYQLPPSFTSVGGRTAGQARASPVGTPAGEVVEQ
modifications: left off: 6xHis, N-terminal, cleaved | SUMO, N-terminal, state not stated
For the molecule B5, the “binding to H3K9me2 peptides relative to wild type ZMET2” value in data set [5] is on record as “did not show a defect, showing instead modestly tighter binding”. In addition, the “affinity for H3Kc9me3 nucleosomes relative to wild type ZMET2” value with H3Kc9me3 mononucleosomes (in words, n=4) is “modestly tighter affinity for H3Kc9me3 nucleosomes”.
